Values after ≈ are worked out from the molar mass of the structure shown.
Legend:
[1] = test system: Staphylococcus epidermidis; experiment: Antibacterial activity against methicillin-sensitive Staphylococcus epidermidis ATCC 12228 after 18 to 24 hrs by two-fold serial dilution method; type: functional
Procedure, shortened: (§1)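 Agar two-fold dilution MIC. Compounds were dissolved in 0.1 N NaOH and water, then serially diluted in melted Mueller-Hinton agar, with top concentrations starting at 128. Plates were inoculated at about 10 cfu and incubated at 35 °C for 18–24 h. MIC was taken as the lowest concentration giving 90% inhibition of growth.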

[2] = test system: Staphylococcus epidermidis; experiment: Antibacterial activity against methicillin-resistant Staphylococcus epidermidis 13-3 after 18 to 24 hrs by two-fold serial dilution method; type: functional
Procedure, shortened: (§2)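 Agar two-fold serial dilution in Mueller-Hinton agar. Strains came from the Chinese Center for Disease Control and Prevention. Compounds were dissolved in 0.1 N NaOH and water, then diluted in melted agar to final levels stepping down from 128. Plates were inoculated with bacterial cfu and incubated at 35 C for 18–24 h. MIC is the lowest concentration giving 90% growth inhibition.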

Staphylococcus aureus [3] = experiment: Antibacterial activity against methicillin-sensitive Staphylococcus aureus ATCC 29213 after 18 to 24 hrs by two-fold serial dilution method; type: functional; procedure, shortened: as §2
Staphylococcus aureus [4] = experiment: Antibacterial activity against methicillin-resistant Staphylococcus aureus ATCC 33591 after 18 to 24 hrs by two-fold serial dilution method; type: functional; procedure, shortened: as §2
Enterococcus faecalis [5] = experiment: Antibacterial activity against Enterococcus faecalis ATCC 29212 after 18 to 24 hrs by two-fold serial dilution method; type: functional; procedure, shortened: as §1
Enterococcus faecalis [6] = experiment: Antibacterial activity against Enterococcus faecalis ATCC 51299 after 18 to 24 hrs by two-fold serial dilution method; type: functional; procedure, shortened: as §1
Enterococcus faecium [7] = experiment: Antibacterial activity against Enterococcus faecium ATCC 700221 after 18 to 24 hrs by two-fold serial dilution method; type: functional; procedure, shortened: as §1
Enterococcus faecium [8] = experiment: Antibacterial activity against Enterococcus faecium 13-7 after 18 to 24 hrs by two-fold serial dilution method; type: functional; procedure, shortened: as §1
Escherichia coli [9] = experiment: Antibacterial activity against extended-spectrum beta-lactamase deficient Escherichia coli ATCC 25922 after 18 to 24 hrs by two-fold serial dilution method; type: functional; procedure, shortened: as §1
Escherichia coli [10] = experiment: Antibacterial activity against extended-spectrum beta-lactamase harboring Escherichia coli ATCC 35218 after 18 to 24 hrs by two-fold serial dilution method; type: functional; procedure, shortened: as §2
Klebsiella pneumoniae [11] = experiment: Antibacterial activity against extended-spectrum beta-lactamase harboring Klebsiella pneumoniae ATCC 700603 after 18 to 24 hrs by two-fold serial dilution method; type: functional; procedure, shortened: as §2
Klebsiella pneumoniae [12] = experiment: Antibacterial activity against extended-spectrum beta-lactamase deficient Klebsiella pneumoniae 15-2 after 18 to 24 hrs by two-fold serial dilution method; type: functional; procedure, shortened: as §1
Pseudomonas aeruginosa = experiment: Antibacterial activity against Pseudomonas aeruginosa ATCC 27853 after 18 to 24 hrs by two-fold serial dilution method; type: functional; procedure, shortened: as §1
[13] = test system: Acinetobacter calcoaceticus; experiment: Antibacterial activity against Acinetobacter calcoaceticus ATCC 19606 after 18 to 24 hrs by two-fold serial dilution method; type: functional; procedure, shortened: as §1
Enterobacter cloacae = experiment: Antibacterial activity against Enterobacter cloacae ATCC 43560 after 18 to 24 hrs by two-fold serial dilution method; type: functional
Klebsiella aerogenes = experiment: Antibacterial activity against Enterobacter aerogenes ATCC 13048 after 18 to 24 hrs by two-fold serial dilution method; type: functional; procedure, shortened: as §1
Serratia marcescens = experiment: Antibacterial activity against Serratia marcescens ATCC 21074 after 18 to 24 hrs by two-fold serial dilution method; type: functional; procedure, shortened: as §1
Morganella morganii = experiment: Antibacterial activity against Morganella morganii ATCC 25830 after 18 to 24 hrs by two-fold serial dilution method; type: functional; procedure, shortened: as §1
Providencia rettgeri = experiment: Antibacterial activity against Providencia rettgeri ATCC 31052 after 18 to 24 hrs by two-fold serial dilution method; type: functional; procedure, shortened: as §1
Proteus vulgaris = experiment: Antibacterial activity against Proteus vulgaris ATCC 29905 after 18 to 24 hrs by two-fold serial dilution method; type: functional; procedure, shortened: as §1
Proteus mirabilis = experiment: Antibacterial activity against Proteus mirabilis 13-1 after 18 to 24 hrs by two-fold serial dilution method; type: functional; procedure, shortened: as §1
[14] = test system: Stenotrophomonas maltophilia; experiment: Antibacterial activity against Stenotrophomonas maltophilia ATCC 13636 after 18 to 24 hrs by two-fold serial dilution method; type: functional; procedure, shortened: as §1
Citrobacter freundii = experiment: Antibacterial activity against extended-spectrum beta-lactamase harboring Citrobacter freundii ATCC 43864 after 18 to 24 hrs by two-fold serial dilution method; type: functional; procedure, shortened: as §2
[15] = test system: Mycobacterium tuberculosis; experiment: Antimycobacterial activity against Mycobacterium tuberculosis H37Rv after 7 days; type: functional; settings: 168 h
Procedure, shortened: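 Rapid direct susceptibility test in 48-well plates. Two-fold dilutions of compound from DMSO stocks were mixed with an equal volume of bacterial suspension. Medium-only wells served as growth controls and water-only wells as no-growth controls. Plates were sealed and held at 37 C in a humid box, and controls were checked at 3 days. MIC (90% growth inhibition) was read visually by high-magnification observation of the cells and re-read at 7 days.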

[16] = Cytotoxicity against African green monkey Vero cells assessed as reduction in cell viability after 72 hrs by MTT assay; type: cell-based; settings: chlorocebus sabaeus
Procedure, shortened: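 VERO cells were kept in MEM with Earle's salts and 10% FBS at 37 °C, 5% CO2. They were seeded in 96-well plates and allowed to recover for 24 h. Cells were then exposed to compounds in DMSO over a series from 1000 down to 4 for 72 h. Viability was read by MTT, and CC50 was calculated by Bliss analysis.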

Row | Compound | MIC90 [1] [µg/mL] | MIC90 [2] [µg/mL] | MIC90 (Staphylococcus aureus [3]) [µg/mL] | MIC90 (Staphylococcus aureus [4]) [µg/mL] | MIC90 (Enterococcus faecalis [5]) [µg/mL] | MIC90 (Enterococcus faecalis [6]) [µg/mL] | MIC90 (Enterococcus faecium [7]) [µg/mL] | MIC90 (Enterococcus faecium [8]) [µg/mL] | MIC90 (Escherichia coli [9]) [µg/mL] | MIC90 (Escherichia coli [10]) [µg/mL] | MIC90 (Klebsiella pneumoniae [11]) [µg/mL] | MIC90 (Klebsiella pneumoniae [12]) [µg/mL] | MIC90 (Pseudomonas aeruginosa) [µg/mL] | MIC90 [13] [µg/mL] | MIC90 (Enterobacter cloacae) [µg/mL] | MIC90 (Klebsiella aerogenes) [µg/mL] | MIC90 (Serratia marcescens) [µg/mL] | MIC90 (Morganella morganii) [µg/mL] | MIC90 (Providencia rettgeri) [µg/mL] | MIC90 [15] [µg/mL] | also measured
1 | CO/N=C1\C(=O)N(CCCN2CCN(c3cc4c(cc3F)c(=O)c(C(=O)OCCCN3C(=O)/C(=N/OC)c5cc(C)ccc53)cn4C3CC3)CC2)c2ccc(C)cc21 | 16 (≈ 20.2 µM) | 64 (≈ 80.8 µM) | 32 (≈ 40.4 µM) | 32 (≈ 40.4 µM) | 32 (≈ 40.4 µM) | 128 (≈ 162 µM) | 128 (≈ 162 µM) | > 128 | 8 (≈ 10.1 µM) | 16 (≈ 20.2 µM) | 32 (≈ 40.4 µM) | 16 (≈ 20.2 µM) | 32 (≈ 40.4 µM) | 64 (≈ 80.8 µM) | 16 (≈ 20.2 µM) | 32 (≈ 40.4 µM) | 32 (≈ 40.4 µM) | 64 (≈ 80.8 µM) | 32 (≈ 40.4 µM) | 25 (≈ 31.6 µM) | MIC90 (Proteus vulgaris): 32 µg/mL (≈ 40.4 µM); MIC90 (Proteus mirabilis): 64 µg/mL (≈ 80.8 µM); MIC90 [14]: 64 µg/mL (≈ 80.8 µM); MIC90 (Citrobacter freundii): 32 µg/mL (≈ 40.4 µM); CC50 at 72 h [16]: 16 µg/mL (≈ 20.2 µM)
2 | CCO/N=C1\C(=O)N(CCCN2CCN(c3cc4c(cc3F)c(=O)c(C(=O)O)cn4C3CC3)CC2)c2ccccc21 | 0.25 (≈ 0.445 µM) | 2 (≈ 3.56 µM) | 0.25 (≈ 0.445 µM) | 0.25 (≈ 0.445 µM) | 1 (≈ 1.78 µM) | 1 (≈ 1.78 µM) | 8 (≈ 14.2 µM) | 32 (≈ 57 µM) | ≤ 0.03 | ≤ 0.03 | 0.5 (≈ 0.89 µM) | 0.03 (≈ 0.0534 µM) | 1 (≈ 1.78 µM) | 1 (≈ 1.78 µM) | 0.06 (≈ 0.107 µM) | ≤ 0.03 | 0.125 (≈ 0.223 µM) | 0.03 (≈ 0.0534 µM) | ≤ 0.03 | 0.78 (≈ 1.39 µM) | MIC90 (Proteus vulgaris): ≤ 0.03 µg/mL; MIC90 (Proteus mirabilis): ≤ 0.03 µg/mL; MIC90 [14]: 0.125 µg/mL (≈ 0.223 µM); MIC90 (Citrobacter freundii): ≤ 0.03 µg/mL; CC50 at 72 h [16]: 64 µg/mL (≈ 114 µM)
3 | O=C1C(=O)N(CCCOC(=O)c2cn(C3CC3)c3cc(N4CCN(CCCN5C(=O)C(=O)c6ccccc65)CC4)c(F)cc3c2=O)c2ccccc21 | 64 (≈ 90.7 µM) | > 128 | 128 (≈ 181 µM) | > 128 | 64 (≈ 90.7 µM) | > 128 | > 128 | > 128 | 4 (≈ 5.67 µM) | 16 (≈ 22.7 µM) | 64 (≈ 90.7 µM) | 64 (≈ 90.7 µM) | > 128 | 128 (≈ 181 µM) | 128 (≈ 181 µM) | 64 (≈ 90.7 µM) | 32 (≈ 45.3 µM) | 64 (≈ 90.7 µM) | 128 (≈ 181 µM) | 12.5 (≈ 17.7 µM) | MIC90 (Proteus vulgaris): 64 µg/mL (≈ 90.7 µM); MIC90 (Proteus mirabilis): 64 µg/mL (≈ 90.7 µM); MIC90 [14]: > 128 µg/mL; MIC90 (Citrobacter freundii): 64 µg/mL (≈ 90.7 µM); CC50 at 72 h [16]: 32 µg/mL (≈ 45.3 µM)
4 | NNC(=O)c1ccncc1 [ISONIAZID] |  |  |  |  |  |  |  |  |  |  |  |  |  |  |  |  |  |  |  | 0.05 (≈ 0.365 µM) | 
5 | C[C@H]1COc2c(N3CCN(C)CC3)c(F)cc3c(=O)c(C(=O)O)cn1c23.C[C@H]1COc2c(N3CCN(C)CC3)c(F)cc3c(=O)c(C(=O)O)cn1c23.O [LEVOFLOXACIN] | 0.125 | 4 | 0.125 | 0.125 | 1 | 1 | 16 | 64 | ≤ 0.03 | ≤ 0.03 | 0.5 | ≤ 0.03 | 2 | 0.125 | ≤ 0.03 | 0.06 | 0.125 | ≤ 0.03 | ≤ 0.03 |  | MIC90 (Proteus vulgaris): ≤ 0.03 µg/mL; MIC90 (Proteus mirabilis): ≤ 0.03 µg/mL; MIC90 [14]: 1 µg/mL; MIC90 (Citrobacter freundii): ≤ 0.03 µg/mL
6 | CO[C@H]1/C=C/O[C@@]2(C)Oc3c(C)c(O)c4c(O)c(c(/C=N/N5CCN(C)CC5)c(O)c4c3C2=O)NC(=O)/C(C)=C\C=C\[C@H](C)[C@H](O)[C@@H](C)[C@@H](O)[C@@H](C)[C@H](OC(C)=O)[C@@H]1C [RIFAMPIN] |  |  |  |  |  |  |  |  |  |  |  |  |  |  |  |  |  |  |  | 0.39 (≈ 0.474 µM) | 
